Measurements: ChEMBL document CHEMBL1136969, “Synthesis of novel 2-alkoxy-3-amino-3-arylpropan-1-ols and 5-alkoxy-4-aryl-1,3-oxazinanes with antimalarial activity” (J Med Chem, 2009)
pIC50: −log10 of the molar value.

Experiments:
Plasmodium falciparum = assay: Antiplasmodial activity after 48 hrs against chloroquine-sensitive Plasmodium falciparum D10 infected human erythrocytes by LDH reporter assay; type: functional, organism-based; settings: D10, 48 h
How it was run: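 Asexual erythrocytic P. falciparum D10 (CQ-sensitive) kept in continuous culture (modified Trager–Jensen); growth read by parasite lactate dehydrogenase assay (modified Makler). Samples from 2 mg/mL stocks in 10% DMSO, sonicated, suspensions allowed; tested from 100 µg/mL in 2-fold serial dilutions in complete medium, 10 concentrations down to 0.2 µg/mL. Chloroquine reference from 100 ng/mL. Duplicate, one occasion; IC50 from full dose-response.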

[1] = Selectivity index, ratio of IC50 for CHO cells to IC50 for chloroquine-sensitive Plasmodium falciparum D10; type: toxicity, cell-based; settings: hamster, read-out: Ratio IC50
CHO [2] = assay: Cytotoxicity against CHO cells by MTT assay; type: cell-based; settings: Cricetulus griseus
How it was run: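 MTT colorimetric growth/survival assay. Samples from 2 mg/mL stocks in 10% methanol or 10% DMSO, suspensions allowed, stored at -20 °C; 10-fold serial dilutions in complete medium, six concentrations. Emetine reference from 100 µg/mL down to 0.001 µg/mL. Triplicate, one occasion; IC50 by nonlinear dose-response curve fitting.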

CHO [3] = assay: Cytotoxicity against CHO cells at 100 ug/mL by MTT assay; type: cell-based, Cricetulus griseus; settings: chinese hamster

pIC50 (Plasmodium falciparum) | IC90 (Plasmodium falciparum) [µM] | SMILES | selectivity ratio [1] | pIC50 (CHO [2]) | Activity (CHO [3])
4.07 | – | CCCN1COC[C@@H](Oc2ccccc2)[C@H]1c1ccccc1 (relative stereo) | – | – | –
4.06 | – | CCCN1COC[C@@H](Oc2ccccc2)[C@H]1c1ccc(OC)cc1 | – | – | –
4.78 | 47.8 | CCCN[C@@H](c1ccc(OC)cc1)[C@H](CO)Oc1ccccc1 | 8.8 | 3.84 | –
3.92 | – | CO[C@@H]1COCN(C(C)(C)C)[C@@H]1c1ccc(C)cc1 (relative stereo) | – | – | –
4.07 | – | CCCN[C@@H](c1ccccc1)[C@H](CO)Oc1ccccc1 | – | – | –
4.18 | – | CC(C)N1COC[C@@H](OCc2ccccc2)[C@H]1c1ccccc1 (relative stereo) | – | – | –
– | 0.067 | CCN(CC)CCCC(C)Nc1ccnc2cc(Cl)ccc12 (centres undefined) [CHLOROQUINE] | – | – | –
4.85 | 38.6 | Brc1ccccc1[C@@H]1[C@H](OCc2ccccc2)COCN1Cc1ccccc1 (relative stereo) | – | – | Non-toxic
5.20 | 12.5 | OC[C@H](OCc1ccccc1)[C@H](Nc1ccccc1)c1ccc(Cl)cc1 (relative stereo) | – | – | Non-toxic
3.76 | – | COc1cccc([C@@H](NC2CCCCC2)[C@H](CO)OC)c1 (relative stereo) | – | – | –
4.52 | – | Cc1ccc([C@@H]2[C@H](OCc3ccccc3)COCN2CC(C)C)cc1 (relative stereo) | – | – | –
4.82 | 70.8 | Cc1ccc([C@H](NCC(C)C)[C@H](CO)OCc2ccccc2)cc1 (relative stereo) | 9.4 | 3.84 | –
4.86 | 252 | CCCN[C@@H](c1ccc(C)cc1)[C@H](CO)Oc1ccccc1 | 23.8 | 3.49 | –
4.98 | 43.1 | OC[C@H](OCc1ccccc1)[C@@H](NCc1ccccc1)c1ccccc1Br (relative stereo) | – | – | Non-toxic
4.37 | – | COc1cccc([C@@H]2[C@H](OC)COCN2C2CCCCC2)c1 (relative stereo) | – | – | –
4.60 | 223 | OC[C@H](Oc1ccccc1)[C@@H](NCc1ccccc1)c1ccccc1F (relative stereo) | – | – | –
3.89 | – | CCCN1COC[C@@H](Oc2ccccc2)[C@H]1c1ccc(C)cc1 (relative stereo) | – | – | –
4.09 | – | Cc1ccc([C@@H]([C@H](CO)OCc2ccccc2)N(C)CC(C)C)cc1 (relative stereo) | – | – | –
4.77 | 118 | Fc1ccccc1[C@@H]1[C@H](Oc2ccccc2)COCN1Cc1ccccc1 (relative stereo) | – | – | Non-toxic
4.71 | 138 | Clc1ccc([C@@H]2[C@H](OCc3ccccc3)COCN2c2ccccc2)cc1 (relative stereo) | – | – | –
4.60 | 102 | CCCN[C@@H](c1cccc(OC)c1)[C@H](CO)Oc1ccccc1 | – | – | –
4.34 | 165 | CC(C)N[C@@H](c1ccccc1)[C@H](CO)OCc1ccccc1 (relative stereo) | – | – | –
– | – | CC[C@H]1CN2CCc3cc(OC)c(OC)cc3[C@@H]2C[C@@H]1C[C@H]1NCCc2cc(OC)c(OC)cc21 [EMETINE] | – | 6.97 | –
